Screening results (PubChem)
An excerpt weighted towards active compounds, which were near 1.5% of everything screened.
S1P4 agonist: activates the human S1P4 receptor; activation, % at 4.98 µM; 220,000 tested, 0.35% active; O95977; AID 1509; S1P4-expressing cell line, agonist reporter assay; in the data active = activation above about 11%;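 also: 0% = DMSO vehicle and 100% = reference agonist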
Target sequence (O95977 whole entry, looked up): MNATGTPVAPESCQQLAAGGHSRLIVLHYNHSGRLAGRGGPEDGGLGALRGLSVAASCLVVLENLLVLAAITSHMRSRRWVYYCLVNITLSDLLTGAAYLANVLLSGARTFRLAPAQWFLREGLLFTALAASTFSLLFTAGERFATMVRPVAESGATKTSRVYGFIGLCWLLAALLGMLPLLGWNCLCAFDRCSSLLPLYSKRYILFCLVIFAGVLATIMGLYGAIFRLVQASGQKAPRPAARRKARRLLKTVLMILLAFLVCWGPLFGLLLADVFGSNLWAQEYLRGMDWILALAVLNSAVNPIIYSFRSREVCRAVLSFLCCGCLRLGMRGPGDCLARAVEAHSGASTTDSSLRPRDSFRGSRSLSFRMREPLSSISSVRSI
zVAD death inh: blocks zVAD induced death of L929 cells; 220,000 tested, 0.38% active; viability rescue, % at 10 µM; L929 zVAD necroptosis rescue, ATP luminescence, 24 h; with zVAD 60 µM; AID 1377;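 active = activation, scaled between plate controls, above about 75%, limit read from the data; inactive = activation under that limit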;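 also: 0% = zVAD with DMSO and 100% = DMSO alone without zVAD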
Tb hexokinase: blocks Trypanosoma brucei hexokinase 1 activity; recombinant TbHK1, G6PDH-coupled NADH A340; inhibition, % at 10 µM; 220,000 tested, 0.11% active;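 active = inhibition of 50% or more in the single-dose primary screen; inactive = inhibition below 50%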
S1P4 antagonist: antagonists of human S1P4 receptor; O95977; S1P4-expressing cells, antagonist mode, reporter read-out; 220,000 tested, 0.26% active; inhibition, % at 4.98 µM; AID 1510; in the data active = inhibition above about 29%;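 also: 0% = wells stimulated with agonist and 100% = vehicle wells without agonist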
Dynein cargo inh: dynein cargo transport inhibition | 3617.4 mouse cells, GR-EGFP nuclear translocation imaging; test concentration mostly 20 µM; stimulated with dexamethasone, 1 µM; hits give low values | z-score, hits read low | 220,000 tested, 0.47% active;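 active = plate z-score of nuclear minus cytoplasmic receptor signal below a set negative limit, without overly bright fluorescence or cell loss, cut at about -3.5 in these data, passing the limit was not always enough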;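 also: z-score of nuclear minus cytoplasmic ring GR-EGFP intensity difference per well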
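Also added – dexamethasone, 1.0 µM final · Buffer or medium – tet-free, stripped-serum medium · Schedule – induction 48 h, compound 1 h, agonist 30 min · Detection – formaldehyde fixation, Hoechst nuclear stain, 10x automated fluorescence imaging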
TNF necrop inh: TNF-alpha cell death inhibition in Jurkat FADD-/- cells. Jurkat FADD-/- TNF necroptosis rescue, ATP luminescence, 24 h; 0 = TNF only, 100 = no-TNF cells. activation (protection from cell death), % at 10 µM. 220,000 tested, 0.068% active. AID 463075;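 active = activation, meaning protection from cell death, of at least 50% relative to plate controls; inactive = activation below 50%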;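 also: necroptosis triggered by 40 ng/mL TNF-alpha added together with compound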
Dynein inh conf: dynein cargo transport inhibition, confirmation; AID 463116; calls only at 20 µM; shares compounds with Dynein cargo inh; 1,000 tested, 69% active; 3617.4 GR-EGFP nuclear translocation imaging, dexamethasone-induced;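 active = inhibition of receptor movement into the nucleus at or above a set limit in both runs, with normal cell brightness and cell count; inconclusive = limit reached in only one run, brightness and count normal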;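 also: dexamethasone at 1 µM final in well for 30 min; nuclear minus cytoplasmic GR-EGFP mean intensity difference in channel 2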
Numbers without * were called inactive.

Screening Cc1nc([N+](=O)[O-])c(Br)n1Cc1ccc(Cl)c(Cl)c1 returned S1P4 agonist 1.0, zVAD death inh 42.9, Tb hexokinase -9.6, S1P4 antagonist 25.9, Dynein cargo inh -4.17*, TNF necrop inh -14.0 and Dynein inh conf active.
`CCC1=C(OC(=O)N(CC)CC)N2C(=O)OC(=NCC(=O)OC)[C@]2(Cc2ccccc2)[C@H]2C1=CC[C@H]1C(=O)N(c3ccccc3)C(=O)[C@H]12` gave zVAD death inh -0.5, Tb hexokinase -18.7, Dynein cargo inh 0.185 and TNF necrop inh 1.8.
Cc1nc([N+](=O)[O-])c(Br)n1CC(=O)c1ccc(Cl)cc1 was read as S1P4 agonist -0.1, zVAD death inh -0.7, Tb hexokinase -15.6, S1P4 antagonist -17.8, Dynein cargo inh -6.5*, TNF necrop inh -11.3 and Dynein inh conf active.
`Cc1cc(C)c2c(N)c(C(=O)c3ccc(Cl)cc3)sc2n1` gave S1P4 agonist 1.9, zVAD death inh 0.0, Tb hexokinase -0.3, S1P4 antagonist -24.7, Dynein cargo inh -0.39 and TNF necrop inh -5.6.
O=c1[nH]c2ccccc2c2oc(CCl)nc12 was read as S1P4 agonist 0.5, zVAD death inh -1.2, Tb hexokinase -9.7, S1P4 antagonist -12.3, Dynein cargo inh -4.14*, TNF necrop inh -21.3 and Dynein inh conf inconclusive.
`C=CCS(=O)(=O)c1nc2ccccc2s1` gave S1P4 agonist -2.1, zVAD death inh -0.1, Tb hexokinase 1.4, S1P4 antagonist 8.1, Dynein cargo inh -5.43*, TNF necrop inh 1.5 and Dynein inh conf inactive.
For COc1cc(C(=O)OCC(=O)NCCN2C(=O)CSC2=O)ccc1OCc1c(C)noc1C the results were S1P4 agonist 0.9, zVAD death inh -1.0, Tb hexokinase -2.0, S1P4 antagonist 4.5, Dynein cargo inh 0.157 and TNF necrop inh -0.9.
For CC(=O)O[C@@H]1C[C@H]2C(C)(C)C(=O)C=C[C@]2(C)[C@H]2CC[C@@]3(C)[C@H](c4ccoc4)OC(=O)[C@H]4O[C@]43[C@@]21C the results were S1P4 agonist 0.2, zVAD death inh 1.1, Tb hexokinase 1.1, S1P4 antagonist -4.0, Dynein cargo inh -3.86*, TNF necrop inh -8.7 and Dynein inh conf active.
CC(C)(C)c1ccc(NC(=O)COc2ccc(-n3ccnc3)cc2)cc1 was read as S1P4 agonist 2.1, zVAD death inh 70.6, Tb hexokinase -0.2, S1P4 antagonist 2.5, Dynein cargo inh -0.52 and TNF necrop inh -17.4.
Screening CCOc1cc(/C=N/NC(=O)c2cccnc2)cc(Br)c1OCC(N)=O returned S1P4 agonist 1.2, zVAD death inh -0.5, Tb hexokinase -9.3, S1P4 antagonist -35.1, Dynein cargo inh 0.0395 and TNF necrop inh 1.1.
For C=CCNC(=O)c1onc(CSc2cccc(OC)c2)c1C(=O)NCC=C the results were zVAD death inh 0.0, Tb hexokinase -5.2, Dynein cargo inh -0.133 and TNF necrop inh 1.1.
`COc1ccc(C(=O)Cn2c(C)nc([N+](=O)[O-])c2Br)cc1` gave S1P4 agonist -0.8, zVAD death inh -1.1, Tb hexokinase -29.4, S1P4 antagonist -3.2, Dynein cargo inh -5.76*, TNF necrop inh -18.3 and Dynein inh conf active.
`CCOC(=O)C1=C(C)NC(=O)NC1c1ccoc1` (configuration not stated) gave S1P4 agonist -0.8, zVAD death inh 0.5, Tb hexokinase -6.2, S1P4 antagonist -2.1, Dynein cargo inh -0.549 and TNF necrop inh -1.0.
Screening COc1cc(N2C(=O)C=CC2=O)c(OC)cc1Cl returned S1P4 agonist 0.4, zVAD death inh -0.7, Tb hexokinase -12.3, S1P4 antagonist 21.4, Dynein cargo inh -5.08*, TNF necrop inh -31.2 and Dynein inh conf active.
For Cc1cnc(NC(=O)c2nn(C)cc2[N+](=O)[O-])s1 the results were S1P4 agonist -1.1, zVAD death inh 0.3, Tb hexokinase -17.9, S1P4 antagonist 22.2, Dynein cargo inh -3.56*, TNF necrop inh -1.1 and Dynein inh conf active.
For Cc1cc(C)cc(OC(=O)CS(=O)c2ccc(C(F)(F)F)cc2[N+](=O)[O-])c1 (configuration not stated) the results were S1P4 agonist -1.1, zVAD death inh -1.2, Tb hexokinase 2.9, S1P4 antagonist 25.7, Dynein cargo inh -3.71*, TNF necrop inh -1.1 and Dynein inh conf active.
O=[N+]([O-])c1c(NCCCO)cc(Sc2nc3ccccc3s2)c2nonc12 was read as S1P4 agonist 0.1, zVAD death inh 1.0, Tb hexokinase 0.1, S1P4 antagonist -7.4, Dynein cargo inh -4.13*, TNF necrop inh -23.1 and Dynein inh conf active.
`C=CCN1C(c2ccccc2)=CS/C1=C(\C#N)c1nnc2n1CCCCC2` gave S1P4 agonist -0.4, zVAD death inh 1.3, Tb hexokinase -42.1, S1P4 antagonist -4.7, Dynein cargo inh 0.806 and TNF necrop inh -0.7.
Screening O=C(Nc1ccc(C(=O)N2CCOCC2)cc1)Nc1cccc2ccccc12 returned S1P4 agonist -0.1, zVAD death inh 19.8, Tb hexokinase -6.4, S1P4 antagonist -0.9, Dynein cargo inh 2.87 and TNF necrop inh 0.5.
For CC(=O)/C=C1/C(=O)Nc2ccccc21 the results were S1P4 agonist -0.1, zVAD death inh 6.2, Tb hexokinase -4.7, S1P4 antagonist 11.1, Dynein cargo inh -5.55*, TNF necrop inh -7.0 and Dynein inh conf active.
Screening N#CC1=C(N)C(C#N)(C#N)C(c2ccncc2)C2CN(C(=O)OCc3ccccc3)CC=C12 (configuration not stated) returned S1P4 agonist -0.4, zVAD death inh -0.3, Tb hexokinase -8.8, S1P4 antagonist -4.9, Dynein cargo inh -4.01, TNF necrop inh -9.7 and Dynein inh conf inactive.
Cc1ccc2nc(Cl)c3nnnn3c2c1 was read as S1P4 agonist -0.7, zVAD death inh 1.4, Tb hexokinase -10.6, S1P4 antagonist 27.2, Dynein cargo inh -5.19*, TNF necrop inh -14.1 and Dynein inh conf active.
COc1ccc(CCn2c(C)cc(C(=O)CCl)c2C)cc1OC was read as S1P4 agonist -1.1, zVAD death inh -1.6, Tb hexokinase 4.8, S1P4 antagonist -12.8, Dynein cargo inh -3.71*, TNF necrop inh -14.3 and Dynein inh conf active.
For COc1ccc(Nc2nc3c([nH]2)c(=O)[nH]c(=O)n3C)cc1 the results were S1P4 agonist -0.1, zVAD death inh 1.6, Tb hexokinase 1.2, S1P4 antagonist 8.6, Dynein cargo inh -0.609 and TNF necrop inh -2.1.
